Data reported in paper PMC6585461 (Biomaterials, 2019).

How the values were obtained:
SKOV-3 cells = assay: Intracellular uptake of RB-BSA by confocal microscopy; type: cell-based; conditions: BSA ~60 μg/mL, 2 h, 37 °C
Summary of the method: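 SKOV-3 cells in McCoy's 5A with 10% FBS were seeded at 5 × 10⁴ per well and allowed to adhere for 24 h. Lysosomes were labelled with LysoTracker Green DND-26 for 30 min at 37 °C. Rhodamine B-labelled BSA, free or nanocarrier-loaded (final BSA ~60 μg/mL), was added for 2 h. Cells were washed three times with PBS, fixed in 4% paraformaldehyde for 15 min at room temperature, DAPI-stained and imaged by laser scanning confocal microscopy.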

blood glucose = assay: Hypoglycemic effect of insulin formulations; type: in vivo, BALB/c mice; conditions: fasted mice, s.c., 2 IU/kg
Summary of the method: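 Healthy BALB/c mice, 6-7 weeks old, were fasted overnight with water only and kept fasted throughout, n=6 per group. They received a subcutaneous injection at an insulin dose of 2 IU/kg, either free insulin or insulin loaded in nanocarriers at a 1/10 insulin:polymer mass ratio. Blood glucose was followed with a glucose meter over 0-6 h. Area above the curve was calculated by the trapezoidal method.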

Substance	cellular uptake of RB-BSA (free or loaded in the nanocarrier) (SKOV-3 cells)	glycemic decrease (blood glucose; 30 min after injection, n=6)	blood glucose recovery, % of basal level (blood glucose; after 2 h)	time of maximal blood glucose drop (nadir) (blood glucose; n=6)
RB-BSA: Rhodamine B (RB)-labeled BSA, model protein	minimal			
insulin: insulin (MW: 5807 Da)		32%	80%	1 h
